Source: PubChem
F508del corr – CFTR F508del correction in bronchial cells. CFBE cells, YFP halide quenching; stimulated with forskolin plus potentiator P3; % fluorescence drop versus neutral controls. activity (quench increase), % at 7.58 µM. 350,000 compounds, 0.36% hits. AID 720511;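 active means mean added fluorescence quench of at least 8% versus neutral control, with both replicates also reaching 8%; inconclusive means only one of the mean or replicate conditions met; inactive means mean below 8% and not both replicates reaching 8%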;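 further: cells transiently co-express mutant CFTR-F508del with the halide-sensitive YFP; corrector assay measuring rescue of mutant channel to the surface after 24 h compound exposure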
DENV2 CPE – inhibitors of DENV2 cytopathic effect; AID 651640; DENV2-infected cells, cytopathic effect rescue, plate reader; 350,000 compounds, 1.7% hits; CPE inhibition, % at 9.99 µM; in the data active means CPE inhibition above about 20%, passing the limit was not always enough; inconclusive means no clear call, values can overlap the other calls; tested in BHK-21 cells;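 further: 0% = median of neutral control wells and 100% = median of positive control wells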
Xi reactivation – activators of X-chromosome reactivation in mouse fibroblasts; XiGFP mouse fibroblasts, % GFP-positive cells imaging, 3 d; cells co-treated with 5-aza-dC sensitizer; scaled so ellipticine positive control = 100%; activation, % at 7.58 µM; 360,000 compounds, 0.055% hits;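 active means mean normalized replicate activation at least 10% and every replicate at or above 10%; inconclusive means only one of the two criteria met; inactive means mean below 10% and not all replicates reach 10%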;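 further: 0% = median of on-plate neutral control wells and 100% = ellipticine 6 µM median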
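Material: SV40-immortalized XiGFP fibroblast cells, line 68-5-11 | Buffer or medium: DMEM containing 5-aza-dC | Dosing: One concentration, pinned | Times: 3 d treatment, 15 min room-temperature fixation | Controls: Ellipticine 6 µM positive control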
PGC1a acetyl inh – PGC1a acetylation modulation, inhibitor mode | U2OS PGC1a acetylation, AlphaScreen anti-acetyl-lysine; with virally co-expressed GCN5 acetyltransferase | inhibition, % at 15.6 µM | 350,000 compounds, 0.17% hits | AID 651687;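 active means every replicate shows inhibition of at least 40%; inconclusive means mean inhibition at least 40% but some replicate below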;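 further: 0% = neutral control wells and 100% = positive control wells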
Cneo AK release – Cryptococcus neoformans lysis via adenylate kinase release | C. neoformans lysis, adenylate kinase release luminescence, 4 h; normalised: neutral wells 0, clomiphene wells 100 | lysis activity, % at 15 µM | 360,000 compounds, 0.2% hits;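 active means mean lysis activity across replicates of at least 80%, whatever share of replicates individually reach that level; inactive means mean lysis activity below 80%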
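Test system: log-phase Cryptococcus neoformans yeast cells; Quantity: yeast cell density of 5 × 10^6 cells/mL; Buffer or medium: YPD; Doses: single compound concentration per well; Timing: 4 h at 37 °C static, read 1 h later; Measured by: AK luminescence; Read-out basis: lysis from increased AK signal; Control set: Clomiphene as positive control.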
FN deposit inh – fibronectin deposition inhibition; inhibition, % at 12.6 µM; 350,000 compounds, 0.086% hits; AH1F fibroblasts, Alexa488-fibronectin deposition fluorescence, overnight; AID 743247;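 active means mean inhibition across replicates of 30% or more, regardless of how many single replicates reach that level; inconclusive means mean under 30% yet at least half of replicates reach 30%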;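 further: positive control wells lacked labelled fibronectin entirely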
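Measured by – fluorescence 485/525 nm · System – AH1F fibroblast monolayer, labelled fibronectin deposition · Amount – 10000 cells per well · Buffer or medium – serum-reduced DMEM (2% serum) · Doses – single dose, pinned · Also added – fluorescent fibronectin at 24 nM final · Schedule – 1 h cell attachment, overnight exposure to compound and label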
The depositor's hits bear a star; ? = inconclusive; . = no result shown. Only some compounds are listed: those with a hit (about 1.9% of all), similar ones and a draw of the others.

SMILES | F508del corr | DENV2 CPE | Xi reactivation | PGC1a acetyl inh | Cneo AK release | FN deposit inh
COc1cc(C2CC(=O)N(c3ccc(C)cc3)C(=O)C2)cc(OC)c1OC | 10.2* | 3.7 | 0.5 | . | . | 1.1
Cc1ccc(S(=O)(=O)N(C)C[C@@H]2OCCCC[C@H](C)Oc3ccc(NC(=O)Nc4ccc(C(F)(F)F)cc4)cc3C(=O)N([C@@H](C)CO)C[C@@H]2C)cc1 | -3.1 | -11.1 | 0.5 | 1.9 | 1.1 | -10.0
O=S(=O)(N[C@@H]1CCCN(Cc2cccc(OCCO)c2)C1)c1cc(Cl)ccc1Cl | 3.6 | 4.3 | . | . | 40.1 | .
NCC[C@H]1CC[C@H](NC(=O)C2CCCCC2)[C@H](CO)O1 | -3.4 | 7.0 | 1.2 | -3.2 | 3.8 | .
CN(Cc1nc2ccccc2c(=O)[nH]1)C(=O)c1cccc(S(=O)(=O)N2CCc3ccccc32)c1 | 5.3 | 43.7* | 0.4 | -0.7 | -1.8 | -10.3
O=C(C[C@@H]1CC[C@H](NS(=O)(=O)c2ccccc2)[C@@H](CO)O1)N1CCC(Cc2ccccc2)CC1 | 0.8 | 8.3 | -0.2 | -5.1 | . | -1.9
C[C@@H]1CCCCO[C@H](CN(C)C(=O)c2ccccc2)[C@@H](C)CN([C@@H](C)CO)C(=O)c2cc(NC(=O)Nc3ccc4c(c3)OCO4)ccc2O1 | -0.2 | 22.5* | 0.4 | -11.7 | 0.4 | .
O=C(C1CCC1)N1CC2(C1)[C@H](c1ccccc1)[C@H](CO)N2Cc1cccnc1 | -0.2 | 2.0 | 0.0 | 3.7 | . | .
O=C(c1ccc(F)cc1)N1CCCCN2[C@@H](CO)[C@H](c3ccc(-c4ccc(F)cc4)cc3)[C@@H]2C1 | -1.5 | -3.8 | . | -1.9 | -0.1 | .
C[C@@H]1CN([C@H](C)CO)C(=O)c2cccc(NS(=O)(=O)c3ccccc3)c2O[C@@H]1CN(C)C(=O)Nc1ccccc1 | 1.5 | 2.2 | -1.0 | -1.4 | 6.9 | -13.1
Cc1noc(C)c1NC(=O)N(C)C[C@H]1OCCCC[C@H](C)Oc2ccc(NC(=O)NC(C)C)cc2C(=O)N([C@@H](C)CO)C[C@@H]1C | -3.5 | -9.4 | 0.0 | -1.1 | 89.8* | .
CO[C@@H]1CN(C)C(=O)c2cc(NC(C)=O)ccc2OC[C@H](C)N(C(=O)Cc2ccccn2)C[C@H]1C | 0.9 | -7.0 | 0.5 | 5.0 | -3.1 | -3.0
Cc1ccc(NC2=C/C(=N/S(=O)(=O)c3cccs3)c3ccccc3C2=O)cc1 | . | 8.4 | -0.1 | . | . | 14.7
Cc1ccc(S(=O)(=O)N[C@H]2CC[C@@H](CCNC(=O)C3CCCC3)O[C@H]2CO)cc1 | 0.1 | 5.7 | 0.0 | 8.4 | 57.2 | -12.2
CNC(=O)C[C@@H]1CC[C@H]2[C@@H](COc3ccc(NC(=O)c4ccc(OC)cc4)cc3C(=O)N2C)O1 | 1.5 | 63.5* | 0.3 | 8.8 | -3.6 | -4.4
COc1ccc(NC(=O)N(C)C[C@@H]2Oc3ncc(C#CCC(C)C)cc3C(=O)N([C@@H](C)CO)C[C@@H]2C)cc1 | 1.0 | ? | -1.0 | 6.0 | -3.3 | -0.8
COc1ccc(C#Cc2cnc3c(c2)C(=O)N([C@@H](C)CO)C[C@@H](C)[C@H](CN(C)C(=O)CN(C)C)O3)cc1 | -0.8 | 7.5 | -0.5 | -15.2 | -1.3 | -8.7
O=C(C1CC1)N1CC2(C1)[C@H](c1ccccc1)[C@@H](CO)N2Cc1nccs1 | 0.9 | 36.9* | 0.2 | 9.5 | . | 6.8
C=CCN1C(=O)[C@@]2(O[C@@H](CCn3cc(CCO)nn3)[C@H]([Si](C)(C)c3ccc(OC)cc3)[C@H]2C)c2cc(N3CCOC3=O)ccc21 | 3.4 | -3.9 | . | . | 29.0 | .
Nc1ncnc2c1ncn2[C@@H]1O[C@H](C(=O)N[C@@H](CCc2ccccc2)C(=O)O)[C@@H](O)[C@H]1O | -2.7 | 27.8* | 1.4 | . | . | -0.2
CCCC(=O)N1CC2(CCN(C)CC2)c2c(n(C)c3cc(OC)ccc23)[C@@H]1CO | 1.4 | 63.7* | 0.3 | -5.2 | . | .
CN(C)CC(=O)N[C@H]1CC[C@H](CCNC(=O)C2CCCC2)O[C@@H]1CO | -4.2 | -16.5 | -0.6 | 12.0 | 0.0 | .
CC(C)CC1Nc2ncnc(N3CCN(c4ccccn4)CC3)c2N(Cc2ccc(Br)cc2)C1=O (configuration not stated) | 8.3* | 6.6 | 0.0 | -7.4 | 1.0 | 1.2
CNC[C@H]1Oc2ncc(C#CCC(C)C)cc2C(=O)N([C@H](C)CO)C[C@H]1C | 2.3 | -3.0 | 0.1 | -6.1 | 90.3* | 4.4
